Data set [1] can be described thus: Prodrug conversion in carboxylesterase 1 knockout C57BL/6 mouse plasma assessed as Cmax of 2,6-Dimethoxy-4-(4-phenyl-5-thiophen-2-yl-1H-imidazol-2-yl)phenol at 16.62 mg/kg, po administered as single dose measured upto 8 hrs by LC-MS/MS analysis. It is filed as ADME, organism-based. The arrangement: time < 8 hrs, dose 16.62 mg/kg, route po. To be noted: in vivo.

A short description of data set [2]: Prodrug conversion in carboxylesterase 1 knockout C57BL/6 mouse brain assessed as AUC of 2,6-Dimethoxy-4-(4-phenyl-5-thiophen-2-yl-1H-imidazol-2-yl)phenol at 16.62 mg/kg, po administered as single dose measured upto 8 hrs by LC-MS/MS analysis. Conditions: in vivo. The arrangement: dose 16.62 mg/kg, time < 8 hrs, route po. In kind it is ADME, organism-based.
The nature of data set [3]: Prodrug conversion in carboxylesterase 1 knockout C57BL/6 mouse plasma assessed as increase in 2,6-Dimethoxy-4-(4-phenyl-5-thiophen-2-yl-1H-imidazol-2-yl)phenol release at 16.62 mg/kg, po administered as single dose measured after 2 hrs by LC-MS/MS analysis. It is filed as ADME, organism-based. To be noted: in vivo.
The nature of data set [4]: Stability in carboxylesterase 1 knockout C57BL/6 mouse plasma assessed as intact compound level at 16.62 mg/kg, po administered as single dose measured upto 8 hrs by LC-MS/MS analysis. In kind it is ADME, organism-based. To be noted: read-out: Stability.
Data set [5] in a line: Prodrug conversion in carboxylesterase 1 knockout C57BL/6 mouse plasma assessed as AUC of 2,6-Dimethoxy-4-(4-phenyl-5-thiophen-2-yl-1H-imidazol-2-yl)phenol at 16.62 mg/kg, po administered as single dose measured upto 8 hrs by LC-MS/MS analysis. Conditions: in vivo. The arrangement: time < 8 hrs, dose 16.62 mg/kg, route po. It is filed as ADME, organism-based.
Data set [6] is described as follows: Metabolic stability of the compound in carboxylesterase 1 knockout mouse liver assessed as parent compound remaining at 10 uM measured after 1 hr in by UPLC analysis. It is filed as ADME, tissue-based. An outline of the steps:
(§1)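 Plasma, or liver or brain homogenised 10-fold in 0.1 M potassium phosphate buffer, from CES1−/− mice. Spiked with 10 μM prodrug (final) and shaken at 37 °C for 1 h, in triplicate. Samples at 0 and 1 h were quenched with three volumes of acetonitrile containing losartan. Intact prodrug was measured by UHPLC-orbitrap MS and expressed as % remaining, mean ± SE.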

The nature of data set [7]: Half life in carboxylesterase 1 knockout C57BL/6 mouse brain at 16.62 mg/kg, po administered as single dose measured upto 8 hrs by LC-MS/MS analysis. It is filed as ADME, organism-based.
A short description of data set [8]: Half life in carboxylesterase 1 knockout C57BL/6 mouse plasma at 16.62 mg/kg, po administered as single dose measured upto 8 hrs by LC-MS/MS analysis. It is filed as ADME, organism-based.
Data set [9] is described as follows: Prodrug conversion in carboxylesterase 1 knockout C57BL/6 mouse brain assessed as increase in 2,6-Dimethoxy-4-(4-phenyl-5-thiophen-2-yl-1H-imidazol-2-yl)phenol release at 16.62 mg/kg, po administered as single dose measured after 2 hrs by LC-MS/MS analysis. It is filed as ADME, organism-based. To be noted: in vivo.
Data set [10] is described as follows: Protein binding in mouse plasma assessed as free fraction at 3 to 10 mg/kg, po by ultrafiltration assay. It is filed as ADME, organism-based. Conditions: dose 3-10 mg/kg.
Data set [11] can be described thus: Ratio of prodrug conversion in carboxylesterase 1 knockout C57BL/6 mouse brain to plasma assessed as 2,6-Dimethoxy-4-(4-phenyl-5-thiophen-2-yl-1H-imidazol-2-yl)phenol release at 16.62 mg/kg, po administered as single dose measured after 2 hrs by LC-MS/MS analysis. In kind it is ADME, organism-based.
The nature of data set [12]: Prodrug conversion in carboxylesterase 1 knockout C57BL/6 mouse brain assessed as Cmax of 2,6-Dimethoxy-4-(4-phenyl-5-thiophen-2-yl-1H-imidazol-2-yl)phenol at 16.62 mg/kg, po administered as single dose measured upto 8 hrs by LC-MS/MS analysis. The arrangement: dose 16.62 mg/kg, time < 8 hrs, route po. In kind it is ADME, organism-based. Conditions: in vivo.
The nature of data set [13]: Metabolic stability of the compound in carboxylesterase 1 knockout mouse brain assessed as parent compound remaining at 10 uM measured after 1 hr in by UPLC analysis. In kind it is ADME, tissue-based. An outline of the steps:
as §1

Data set [14] is described as follows: Metabolic stability of the compound in carboxylesterase 1 knockout mouse plasma assessed as parent compound remaining at 10 uM measured after 1 hr in by UPLC analysis. It is filed as ADME, cell-free. An outline of the steps:
as §1

For the next data set, the system named is Mus musculus. In words: Antiinflammatory activity against GFAP-EGFP transgenic mouse model assessed as as inhibition of GFP-labeled extracellular vesicle release at 3 to 10 mg/kg, po pretreated with compound for 30 mins followed by IL-1beta injection measured after 4 hrs. It is filed as functional, organism-based. To be noted: dose 3-10 mg/kg. The method, boiled down:
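Euthanized 4 h later. Platelet-free plasma was prepared and GFP+ EVs were captured on anti-GFP antibody-coupled magnetic beads and counted by particle tracking, blinded. Mean ± SEM, one-way ANOVA with Tukey.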

Data set [15] is described as follows: Tmax in carboxylesterase 1 knockout C57BL/6 mouse brain at 16.62 mg/kg, po administered as single dose measured upto 8 hrs by LC-MS/MS analysis. It is filed as ADME, organism-based.
A short description of data set [16]: Stability in carboxylesterase 1 knockout C57BL/6 mouse brain assessed as intact compound level at 16.62 mg/kg, po administered as single dose measured upto 8 hrs by LC-MS/MS analysis. In kind it is ADME, organism-based. To be noted: read-out: Stability.
Data set [17] is described as follows: Tmax in carboxylesterase 1 knockout C57BL/6 mouse plasma at 16.62 mg/kg, po administered as single dose measured upto 8 hrs by LC-MS/MS analysis. In kind it is ADME, organism-based.

Calls of active or inactive are those of the source. The calls are words filed in the database; no cut-off is given here.

As for `CCC1CC(N2CCCCC2)CC(CC)N1C(=O)Oc1c(OC)cc(-c2nc(-c3ccccc3)c(-c3cccs3)[nH]2)cc1OC` (stereo not drawn), the Cmax stood at 190 pmol·h/g in data set [1] and 69 pmol·h/g in data set [12]. The AUC in [2] was found to be 247 pmol·h/g; in [5], 1047 pmol·h/g. Also, the figures for the Drug metabolism in [3] and in data set [9] were 189.3 nM and 61.5 nM, respectively. In addition, the concentration at 8 h in data set [4] amounted to 283 nM; in data set [16], 35.2 nM. Also, the Stability in data set [6] was determined as 100%; in data set [13], 100%; in data set [14], 92%. Moreover, the results for the half-life in [7] and in [8] were 1.8 h and 2.7 h, respectively. The fraction unbound in data set [10] turned out to be 0.9. For the same compound, the BPR in data set [11] is listed as 0.24. Besides, the outcome in the data set with Mus musculus was Active. For the same compound, the Tmax in data set [15] and in data set [17] was 2 h in each case.

The term half-life denotes how long it takes for the measured level to halve. High values mean slow loss, low ones fast loss. The fraction unbound is the share of the substance not bound to proteins or other matrix. What is called Tmax is the time at which the peak concentration occurs.

The values are drawn from ChEMBL document CHEMBL5137084 (J Med Chem, 2022).
